The source of these data is ChEMBL document CHEMBL3774373, “Activity and Predicted Nephrotoxicity of Synthetic Antibiotics Based on Polymyxin B” (J Med Chem, 2016).

Broadly, the CC50 is the concentration that lowers cell viability or growth by half.

In brackets after ≈: the same amount, converted by molar mass. Bridge positions count the residues as written; N and C are the ends. Square brackets hold non-standard residues; d marks the D form. Peptide text beside a SMILES is read from it. * marks the point of attachment. Benzoyl(4-OPh) = O=C(c1ccc(Oc2ccccc2)cc1)*; Benzoyl(4-Ph) = O=C(c1ccc(-c2ccccc2)cc1)*; Octanoyl = CCCCCCCC(=O)*; Dab = NCC[C@H](N)C(=O)O

Data set [1] has as its system Acinetobacter baumannii. In words: Antibacterial activity against clinical isolate carbapenem and polymyxin resistant Acinetobacter baumannii Ptyela 100734512:2 after 18 hrs by 2 fold serial dilution method. The settings on record: Ptyela 100734512:2, 18 h. The format is functional. The procedure, abridged:
(§1)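 Polymyxin-resistant clinical isolates were grown overnight at 37 °C in NB or MHB with shaking, diluted 50-fold in MHB and grown 1.5–3 h to mid-log phase. The inoculum was 5×10^5 CFU/mL. Compounds were 2-fold broth serial dilutions, final 32 to 0.015 μg/mL; the polymyxin controls ran 128–0.06 μg/mL. The MIC was the lowest concentration with no visible growth after 18 h at 37 °C.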

Data set [2] deals with Klebsiella pneumoniae. The data set is described as follows: Antibacterial activity against Klebsiella pneumoniae ATCC BAA-2146 expressing NDM-1 after 18 hrs by 2 fold serial dilution method. As to conditions: ATCC BAA-2146, 18 h. The format is functional. The procedure, abridged: (§2)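 Overnight cultures at 37 °C in nutrient or Mueller Hinton broth with shaking were diluted 50-fold in MHB and grown 1.5–3 h to mid-log phase. The inoculum was 5×10^5 CFU/mL in MHB. Compounds were 2-fold serially diluted, final 32 to 0.015 μg/mL. After 18 h at 37 °C, the MIC was read visually as the lowest concentration with no visible growth.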

Data set [3] can be described thus: Cytotoxicity against primary human proximal tubule cells assessed as GGT release at 100 ug/mL by Western blot analysis. A general note: A western blot detects proteins with antibodies after separation by electrophoresis.
In data set [4] the test system is Acinetobacter baumannii. The data set is described as follows: Antibacterial activity against Acinetobacter baumannii ATCC 19606 after 18 hrs by 2 fold serial dilution method. The format is functional. The settings on record: ATCC 19606, 18 h. In a few lines: (§3)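 Overnight cultures in nutrient or Mueller Hinton broth at 37 °C with shaking, diluted 50-fold into fresh MHB and grown 1.5–3 h to mid-log. Inoculum 5×10^5 CFU/mL in 2-fold serial dilutions, final range 32 to 0.015 μg/mL. MIC read visually after 18 h at 37 °C as the lowest concentration with no visible growth.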

Data set [5] concerns Klebsiella pneumoniae. The data set is described as follows: Antibacterial activity against multidrug resistant Klebsiella pneumoniae ATCC 700603 after 18 hrs by 2 fold serial dilution method. The format is functional. The settings on record: Klebsiella pneumoniae, 700603, 18 h. In a few lines: as §2
The test system of data set [6] is Klebsiella pneumoniae. In words: Antibacterial activity against Klebsiella pneumoniae ATCC 13883 after 18 hrs by 2 fold serial dilution method. The format is functional. As to conditions: ATCC 13883, 18 h. The procedure, abridged:
as §3

Data set [7] can be described thus: Cytotoxicity against human HepG2 cells after 24 hrs by resazurin assay. As to conditions: HepG2 cells. The format is cell-based.
Data set [8] deals with Pseudomonas aeruginosa. The data set is described as follows: Antibacterial activity against clinical isolate polymyxin resistant Pseudomonas aeruginosa PA9704 after 18 hrs by 2 fold serial dilution method. As to conditions: PA9704, 18 h. The format is functional. The procedure, abridged: as §1
The subject of data set [9] is Klebsiella pneumoniae. The data set is described as follows: Antibacterial activity against clinical isolate carbapenem and polymyxin resistant Klebsiella pneumoniae Koprana 100650661:1 after 18 hrs by 2 fold serial dilution method. The format is functional. As to conditions: Koprana 100650661:1, 18 h. In a few lines: as §1
Data set [10] can be described thus: Cytotoxicity against HEK293 cells after 24 hrs by resazurin assay. As to conditions: human, HEK293 cells. The format is cell-based. Background: Alamar Blue is a resazurin reagent that responds to reducing activity.
The subject of data set [11] is Pseudomonas aeruginosa. The data set is described as follows: Antibacterial activity against clinical isolate polymyxin resistant Pseudomonas aeruginosa FADDI-PA070 after 18 hrs by 2 fold serial dilution method. The settings on record: FADDI-PA070, 18 h. The format is functional. The procedure, abridged:
as §1

For data set [12], the system named is Staphylococcus aureus. The data set is described as follows: microbe, parasite or virus in culture. As to conditions: ATCC 25923, 18 h.
In data set [13] the test system is Klebsiella pneumoniae. In words: Antibacterial activity against clinical isolate carbapenem and polymyxin resistant Klebsiella pneumoniae 138-16357-20362 after 18 hrs by 2 fold serial dilution method. The format is functional. As to conditions: 138-16357-20362, 18 h. In a few lines:
as §1

The test system of data set [14] is Pseudomonas aeruginosa. The data set is described as follows: Antibacterial activity against Pseudomonas aeruginosa ATCC 27853 after 18 hrs by 2 fold serial dilution method. As to conditions: ATCC 27853, 18 h. The format is functional. In a few lines: as §3
Data set [15] is described as follows: Cytotoxicity against HK2 cells assessed as LDH release by Western blot analysis. The format is cell-based, HK-2. As to conditions: human, primary human renal proximal tubule epithelial cells; read-out: CC50. For orientation: LDH leaks from cells whose membrane has failed.
The nature of data set [16]: Cytotoxicity against HK2 cells assessed as GGT release by Western blot analysis. The format is cell-based, HK-2. As to conditions: human, primary human renal proximal tubule epithelial cells; read-out: CC50.
A short description of data set [17]: Cytotoxicity against HK2 cells assessed as LDH release by Western blot analysis. As to conditions: human, hk-2.
Data set [18] deals with Escherichia coli. The data set is described as follows: Antibacterial activity against Escherichia coli ATCC 25922 after 18 hrs by 2 fold serial dilution method. As to conditions: ATCC 25922, 18 h. The format is functional. The procedure, abridged:
as §3

For data set [19], the system named is Pseudomonas aeruginosa. In words: Antibacterial activity against Pseudomonas aeruginosa. The format is functional.
For data set [20], the system named is Staphylococcus aureus. The data set is described as follows: Antibacterial activity against Staphylococcus aureus. The format is functional.
For data set [21], the system named is Escherichia coli. In words: Antibacterial activity against Escherichia coli. The format is functional.

For `CC(C)C[C@@H]1NC(=O)[C@@H](Cc2ccccc2)NC(=O)[C@H](CCN)NC(=O)[C@@H](NC(=O)[C@H](CCN)NC(=O)[C@@H](NC(=O)[C@H](CCN)NC(=O)c2ccc(-c3ccccc3)cc2)[C@@H](C)O)CCNC(=O)[C@H]([C@@H](C)O)NC(=O)[C@H](CCN)NC(=O)[C@H](CCN)NC1=O` ({Benzoyl(4-Ph)}-[Dab]T[Dab][Dab][Dab][dF]L[Dab][Dab]T; lactam 4-C), the MIC in data set [1] is 8 µg/mL (≈ 6.43 µM); in data set [2], 0.5 µg/mL (≈ 0.402 µM); in data set [4], 0.5 µg/mL (≈ 0.402 µM); in data set [5], 1 µg/mL (≈ 0.804 µM); in [6] it was 0.5 µg/mL (≈ 0.402 µM); in data set [8] it was greater than 32 µg/mL. Besides, the MIC in data set [9] is greater than 32 µg/mL; in [11], 8 µg/mL (≈ 6.43 µM); in [12], greater than 32 µg/mL; in data set [13] it was greater than 32 µg/mL; in data set [14], 1 µg/mL (≈ 0.804 µM); in data set [18], 0.5 µg/mL (≈ 0.402 µM). Moreover, the Activity result in [3] and in data set [17] was “Non-toxic” each time. In addition, the CC50 at 24 h in [7] was found to be 298 µM; in data set [10], 297 µM. Moreover, the CC50 in [15] and in data set [16] was greater than 128 µg/mL each time.
In the case of `CC(C)C[C@@H]1NC(=O)[C@@H](Cc2ccccc2)NC(=O)[C@H](CCN)NC(=O)[C@@H](NC(=O)[C@H](CCN)NC(=O)[C@@H](NC(=O)[C@H](CCN)NC(=O)c2ccc(Oc3ccccc3)cc2)[C@@H](C)O)CCNC(=O)[C@H]([C@@H](C)O)NC(=O)[C@H](CCN)NC(=O)[C@H](CCN)NC1=O` ({Benzoyl(4-OPh)}-[Dab]T[Dab][Dab][Dab][dF]L[Dab][Dab]T; lactam 4-C), the MIC in [1] was determined as 16 µg/mL (≈ 12.7 µM); in data set [2], 0.5 µg/mL (≈ 0.397 µM); in [4], 0.5 µg/mL (≈ 0.397 µM); in data set [5], 0.5 µg/mL (≈ 0.397 µM); in data set [6], 0.5 µg/mL (≈ 0.397 µM); in data set [8], 32 µg/mL (≈ 25.4 µM). For the same compound, the MIC is greater than 32 µg/mL in [9]; 8 µg/mL (≈ 6.35 µM) in data set [11]; greater than 32 µg/mL in data set [12]; greater than 32 µg/mL in data set [13]; 1 µg/mL (≈ 0.794 µM) in [14]; 0.5 µg/mL (≈ 0.397 µM) in data set [18]. The Activity entry in data set [3] and in [17] was “Non-toxic” each time. The CC50 at 24 h in data set [7] was 287 µM; in [10], 296 µM. In addition, the CC50 in [15] and in data set [16] was greater than 128 µg/mL each time.
With `CCCCCCCC(=O)N[C@H](C(=O)N[C@@H](CCN)C(=O)N[C@H]1CCNC(=O)[C@H]([C@@H](C)O)NC(=O)[C@H](CCN)NC(=O)[C@H](CCN)NC(=O)[C@H](CC(C)C)NC(=O)[C@@H](Cc2ccccc2)NC(=O)[C@H](CCN)NC1=O)[C@@H](C)O` [Octanoyl Polymixin B nonapeptide] (Octanoyl-T[Dab][Dab][Dab][dF]L[Dab][Dab]T; lactam 3-C), the MIC in data set [1] is greater than 32 µg/mL; in [2] it was 2 µg/mL (≈ 1.84 µM); in data set [4], 2 µg/mL (≈ 1.84 µM); in data set [19], 4 µg/mL (≈ 3.67 µM); in data set [5] it was 2 µg/mL (≈ 1.84 µM); in data set [6], 1 µg/mL (≈ 0.918 µM). For the same compound, the MIC is greater than 32 µg/mL in data set [8]; greater than 32 µg/mL in [9]; greater than 32 µg/mL in [11]; greater than 16 µg/mL in data set [20]; greater than 32 µg/mL in data set [12]; greater than 32 µg/mL in data set [13]. Also, the MIC in data set [14] was 0.5 µg/mL (≈ 0.459 µM); in [21], 0.03 µg/mL (≈ 0.0275 µM); in data set [18], 1 µg/mL (≈ 0.918 µM). The compound further displayed a CC50 at 24 h in data set [7] greater than 300 µM.
